# Test results: ChEMBL document CHEMBL1140065, “Potent cationic inhibitors of West Nile virus NS2B/NS3 protease with serum stability, cell permeability and antiviral activity” (J Med Chem, 2008)
# Calls of active or inactive are those of the source. No cut-off for these calls is given here. Starred links: 1 amine or outer side, 2 acyl side, 3 side chain; linkers in the order of their positions; H or OH if unused. Non-standard residues stand in square brackets, D forms with d. Residues, ends and D or L forms follow the SMILES beside them. *: point of attachment. Hydrocinnamoyl = O=C(CCc1ccccc1)*; hArg = N=C(N)NCCCC[C@H](N)C(=O)O; Cit = NC(=O)NCCC[C@H](N)C(=O)O; Orn = NCCC[C@H](N)C(=O)O; 2Abz = Nc1ccccc1C(=O)O; Cbz = O=C(OCc1ccccc1)*; PhAc = O=C(Cc1ccccc1)*; CO = O=C([*:1])[*:2]; NHBn = c1ccc(CN*)cc1; Bz = O=C(c1ccccc1)*
# Tests used:
# Genome polyprotein = Genome polyprotein (West Nile virus, UniProt P06935); experiment: Inhibition of WNV recombinant NS2B-NS3 protease
# [1] = molecular target: Genome polyprotein (West Nile virus) (UniProt P06935); experiment: Inhibition of WNV recombinant NS2B-NS3 protease at 10 uM
# Summary of the method: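 Single-concentration screen at 10 µM inhibitor, scoring inhibition of recombinant WNV protease processing of the chromogenic tetrapeptide substrate Ac-LKKR-pNA.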
# West Nile virus [2] = experiment: Antiviral activity against WNV Kunjin infected african green monkey Vero cells assessed as reduction in plaque size at 12.5 uM measured at 48 hrs postinfection; format: functional, organism-based
# Summary of the method: (§1)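 Vero cells were seeded at 4 × 10^4 per well and grown to about 90% confluence, then washed with PBS and serum-free medium. Cells were coinfected with WNV Kunjin (moi 0.04) plus compound at 100 nM–200 µM for 2 h at 37 °C. Overlay was M199, 3% FBS, 1.2% carboxymethyl cellulose, 48 h. Plaques were immunostained with anti-NS1 antibody and read as infrared area; ten plaques averaged per well, duplicates, IC50 from dose-response.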
# West Nile virus [3] = experiment: Antiviral activity against WNV Kunjin infected african green monkey Vero cells assessed as reduction in plaque size measured at 48 hrs postinfection; format: functional, organism-based; summary of the method: as §1
# Bos taurus = organism: Bos taurus; experiment: Inhibition of bovine trypsin at 1 uM
# [4] = molecular target: Coagulation factor X (Bos taurus) (UniProt P00743); experiment: Inhibition of bovine factor 10a at 1 uM
# [5] = molecular target: Plasminogen (Homo sapiens) (UniProt P00747); experiment: Inhibition of human plasmin at 1 uM
# [6] = molecular target: Urokinase-type plasminogen activator (Homo sapiens) (UniProt P00749); experiment: Inhibition of human urokinase at 1 uM
# Vero = experiment: Cytotoxicity against african green monkey Vero cells upto 400 uM after 72 hrs by MTT assay; format: cell-based; conditions: chlorocebus sabaeus
# Summary of the method: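 MTT viability in Vero cells seeded at 4 × 10^4 per well and grown to about 90% confluence (~12 h). Fresh medium held compound at 5 nM–400 µM, with control medium ± DMSO. After 72 h, MTT was added for 3.5 h at 37 °C, then HCl/isopropanol for 4 h at RT. Absorbance was read at 550 nm; CC50 estimated; duplicates.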
# Chain of Genome polyprotein (West Nile virus) (P06935 whole entry): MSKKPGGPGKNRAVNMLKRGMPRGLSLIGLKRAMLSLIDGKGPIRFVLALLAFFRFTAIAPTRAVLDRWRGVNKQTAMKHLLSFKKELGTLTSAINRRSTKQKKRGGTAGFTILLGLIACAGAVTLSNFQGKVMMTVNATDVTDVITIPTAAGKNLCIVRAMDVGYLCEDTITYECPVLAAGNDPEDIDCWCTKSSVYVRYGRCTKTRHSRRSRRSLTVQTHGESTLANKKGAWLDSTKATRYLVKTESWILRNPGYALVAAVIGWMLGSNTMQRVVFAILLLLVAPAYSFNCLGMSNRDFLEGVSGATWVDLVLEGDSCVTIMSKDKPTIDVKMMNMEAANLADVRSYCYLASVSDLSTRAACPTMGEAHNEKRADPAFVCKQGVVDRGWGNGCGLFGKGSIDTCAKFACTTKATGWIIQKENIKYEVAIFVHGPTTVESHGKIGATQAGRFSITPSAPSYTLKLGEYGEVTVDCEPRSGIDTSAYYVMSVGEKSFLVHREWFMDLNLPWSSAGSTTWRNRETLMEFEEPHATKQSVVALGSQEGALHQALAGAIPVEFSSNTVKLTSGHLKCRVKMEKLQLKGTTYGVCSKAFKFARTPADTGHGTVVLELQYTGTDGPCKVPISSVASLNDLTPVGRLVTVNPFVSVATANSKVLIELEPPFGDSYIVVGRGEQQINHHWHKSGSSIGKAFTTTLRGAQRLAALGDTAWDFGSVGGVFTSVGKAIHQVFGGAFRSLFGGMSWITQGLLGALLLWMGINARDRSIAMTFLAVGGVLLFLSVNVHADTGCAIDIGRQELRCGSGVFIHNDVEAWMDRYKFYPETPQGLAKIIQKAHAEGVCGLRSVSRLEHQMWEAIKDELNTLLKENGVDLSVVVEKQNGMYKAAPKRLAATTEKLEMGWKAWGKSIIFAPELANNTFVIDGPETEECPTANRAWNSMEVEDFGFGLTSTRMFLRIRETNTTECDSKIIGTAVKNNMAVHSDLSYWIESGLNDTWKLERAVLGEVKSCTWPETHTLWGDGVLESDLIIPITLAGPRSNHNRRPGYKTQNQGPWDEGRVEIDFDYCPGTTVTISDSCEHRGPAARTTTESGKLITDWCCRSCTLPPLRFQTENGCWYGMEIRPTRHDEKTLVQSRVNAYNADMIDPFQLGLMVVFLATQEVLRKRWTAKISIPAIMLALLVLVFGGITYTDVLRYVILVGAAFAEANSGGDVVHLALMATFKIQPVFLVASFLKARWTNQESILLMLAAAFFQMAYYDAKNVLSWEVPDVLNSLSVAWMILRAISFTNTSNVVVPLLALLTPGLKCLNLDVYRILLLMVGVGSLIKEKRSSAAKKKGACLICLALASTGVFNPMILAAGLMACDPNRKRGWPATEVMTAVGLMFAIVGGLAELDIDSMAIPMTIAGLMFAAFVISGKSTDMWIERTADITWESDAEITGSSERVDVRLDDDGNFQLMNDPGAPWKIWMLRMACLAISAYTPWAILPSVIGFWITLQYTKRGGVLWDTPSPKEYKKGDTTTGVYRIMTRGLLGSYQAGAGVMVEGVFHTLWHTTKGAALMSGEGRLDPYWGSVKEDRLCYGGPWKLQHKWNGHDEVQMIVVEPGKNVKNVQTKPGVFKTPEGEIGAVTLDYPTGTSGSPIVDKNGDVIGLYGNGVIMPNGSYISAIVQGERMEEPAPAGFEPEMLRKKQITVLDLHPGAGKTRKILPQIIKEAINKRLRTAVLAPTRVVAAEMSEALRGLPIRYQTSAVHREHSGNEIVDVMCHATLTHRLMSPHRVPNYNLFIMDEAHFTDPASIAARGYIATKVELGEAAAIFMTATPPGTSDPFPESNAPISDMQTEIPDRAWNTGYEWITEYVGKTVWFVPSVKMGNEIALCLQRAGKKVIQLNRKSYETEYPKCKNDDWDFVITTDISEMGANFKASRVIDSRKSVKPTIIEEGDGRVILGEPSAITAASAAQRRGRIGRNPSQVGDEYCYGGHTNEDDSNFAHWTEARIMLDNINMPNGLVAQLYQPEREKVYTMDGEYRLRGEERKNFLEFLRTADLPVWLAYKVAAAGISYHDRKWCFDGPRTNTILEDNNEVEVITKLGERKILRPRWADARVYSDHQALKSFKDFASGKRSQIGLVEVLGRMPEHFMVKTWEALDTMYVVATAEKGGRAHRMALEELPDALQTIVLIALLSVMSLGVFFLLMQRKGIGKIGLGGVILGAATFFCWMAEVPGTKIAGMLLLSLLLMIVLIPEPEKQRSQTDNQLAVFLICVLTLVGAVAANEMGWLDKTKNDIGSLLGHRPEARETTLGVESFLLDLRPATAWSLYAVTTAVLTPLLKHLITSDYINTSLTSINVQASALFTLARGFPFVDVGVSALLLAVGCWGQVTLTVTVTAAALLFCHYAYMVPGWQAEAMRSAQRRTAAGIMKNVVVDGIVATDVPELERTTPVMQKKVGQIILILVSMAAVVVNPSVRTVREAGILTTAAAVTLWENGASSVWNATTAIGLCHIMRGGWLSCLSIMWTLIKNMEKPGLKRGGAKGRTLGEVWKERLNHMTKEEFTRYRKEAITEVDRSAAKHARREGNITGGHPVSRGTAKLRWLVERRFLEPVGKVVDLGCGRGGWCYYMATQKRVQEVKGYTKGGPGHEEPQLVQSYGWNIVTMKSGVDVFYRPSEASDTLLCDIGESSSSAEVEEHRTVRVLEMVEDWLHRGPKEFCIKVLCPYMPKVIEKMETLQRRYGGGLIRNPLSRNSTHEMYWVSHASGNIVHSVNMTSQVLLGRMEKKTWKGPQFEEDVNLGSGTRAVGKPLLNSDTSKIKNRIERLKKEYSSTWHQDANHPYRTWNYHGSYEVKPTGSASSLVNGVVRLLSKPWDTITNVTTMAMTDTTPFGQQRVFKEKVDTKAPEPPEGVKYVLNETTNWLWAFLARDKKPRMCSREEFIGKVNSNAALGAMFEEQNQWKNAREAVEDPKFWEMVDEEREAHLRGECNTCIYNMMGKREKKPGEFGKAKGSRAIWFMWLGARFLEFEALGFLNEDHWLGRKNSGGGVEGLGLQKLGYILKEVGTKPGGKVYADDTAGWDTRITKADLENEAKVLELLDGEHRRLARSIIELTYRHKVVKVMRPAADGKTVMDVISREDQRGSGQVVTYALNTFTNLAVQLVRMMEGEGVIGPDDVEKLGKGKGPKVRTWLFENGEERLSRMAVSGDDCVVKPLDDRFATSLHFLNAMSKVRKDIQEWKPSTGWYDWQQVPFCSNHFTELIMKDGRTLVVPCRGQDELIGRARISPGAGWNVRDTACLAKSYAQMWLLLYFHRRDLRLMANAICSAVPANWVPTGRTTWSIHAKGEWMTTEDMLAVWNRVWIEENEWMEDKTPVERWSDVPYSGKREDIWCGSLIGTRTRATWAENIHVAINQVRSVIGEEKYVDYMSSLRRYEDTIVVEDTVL
# Chain of Genome polyprotein (P06935 1371-1501 limits assumed): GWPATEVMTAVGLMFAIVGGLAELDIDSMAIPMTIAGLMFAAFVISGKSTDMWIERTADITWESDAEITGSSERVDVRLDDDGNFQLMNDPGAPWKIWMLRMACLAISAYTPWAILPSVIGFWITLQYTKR
# Chain of Genome polyprotein (P06935 1502-2120 limits assumed): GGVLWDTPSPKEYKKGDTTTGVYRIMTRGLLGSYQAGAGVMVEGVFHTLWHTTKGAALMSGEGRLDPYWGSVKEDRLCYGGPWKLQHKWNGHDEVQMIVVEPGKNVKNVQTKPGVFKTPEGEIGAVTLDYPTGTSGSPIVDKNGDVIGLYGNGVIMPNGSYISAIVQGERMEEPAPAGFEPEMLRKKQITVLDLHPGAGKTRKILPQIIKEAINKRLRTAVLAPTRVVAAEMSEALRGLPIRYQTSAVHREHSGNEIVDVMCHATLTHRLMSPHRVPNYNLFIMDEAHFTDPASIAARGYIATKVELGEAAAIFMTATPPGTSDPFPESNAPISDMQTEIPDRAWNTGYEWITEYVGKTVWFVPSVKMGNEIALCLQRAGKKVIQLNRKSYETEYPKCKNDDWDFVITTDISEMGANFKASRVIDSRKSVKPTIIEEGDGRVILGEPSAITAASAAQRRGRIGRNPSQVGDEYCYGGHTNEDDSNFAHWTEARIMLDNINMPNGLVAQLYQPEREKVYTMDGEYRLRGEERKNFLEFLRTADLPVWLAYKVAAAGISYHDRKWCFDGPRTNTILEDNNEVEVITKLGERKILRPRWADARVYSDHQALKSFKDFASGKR
# Chain of Coagulation factor X (Bos taurus) (P00743 41-180 limits assumed): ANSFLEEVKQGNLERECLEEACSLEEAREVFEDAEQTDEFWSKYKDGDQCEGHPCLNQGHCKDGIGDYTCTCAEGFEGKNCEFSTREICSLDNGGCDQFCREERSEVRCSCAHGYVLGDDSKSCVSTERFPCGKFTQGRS
# Chain of Coagulation factor X (Bos taurus) (P00743 234-492 limits assumed): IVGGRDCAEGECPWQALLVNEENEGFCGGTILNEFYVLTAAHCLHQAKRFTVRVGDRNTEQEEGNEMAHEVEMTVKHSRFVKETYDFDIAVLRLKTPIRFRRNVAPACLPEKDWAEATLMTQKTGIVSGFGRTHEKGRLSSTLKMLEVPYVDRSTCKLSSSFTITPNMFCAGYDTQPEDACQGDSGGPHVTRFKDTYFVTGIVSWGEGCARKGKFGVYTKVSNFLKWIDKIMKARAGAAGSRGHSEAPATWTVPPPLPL
Compound,IC50 (Genome polyprotein),Ki (Genome polyprotein),further results
COc1cccc(CC(=O)N[C@@H](CCCCN)C(=O)N[C@@H](CCCCN)C(=O)N[C@H](C=O)CCCN=C(N)N)c1,60 nM,11 nM,
N=C(N)NCCC[C@@H](C=O)NC(=O)[C@H](CCCCN)NC(=O)[C@H](CCCCN)NC(=O)/C=C/c1ccccc1,580 nM,104 nM,inhibition [1]: > 80%
COc1ccc2ccc([C@H](C)C(=O)N[C@@H](CCCCN)C(=O)N[C@@H](CCCCN)C(=O)N[C@H](C=O)CCCNC(=N)N)cc2c1,112 nM,20 nM,inhibition [1]: > 80%
N=C(N)NCCC[C@@H](C=O)NC(=O)[C@H](CCCCN)NC(=O)[C@H](CCCCN)NC(=O)Cc1ccc(-c2ccccc2)cc1,32 nM,6 nM,inhibition [1]: > 80%
NCCCC[C@H](NC(=O)c1ccc2ccccc2c1)C(=O)N[C@@H](CCCCN)C(=O)N[C@H](C=O)CCCN=C(N)N,231 nM,41 nM,
N=C(N)NCCC[C@@H](C=O)NC(=O)[C@H](CCCCN)NC(=O)[C@H](CCCCN)NC(=O)COc1ccccc1,107 nM,19 nM,
COc1cccc(CC(=O)N[C@@H](CCCCN)C(=O)N[C@@H](CCCCN)C(=O)N[C@H](C=O)CCCNC(=N)N)c1,,,inhibition [1]: > 80%
N=C(N)NCCC[C@@H](C=O)NC(=O)[C@H](CCCCN)NC(=O)[C@H](CCCCN)NC(=O)c1ccc2ccccc2c1,,,inhibition [1]: > 80%
NCCCC[C@H](NC(=O)c1ccccc1)C(=O)N[C@@H](CCCCN)C(=O)N[C@H](C=O)CCCN=C(N)N (Bz-Lys-Lys-Arg-aldehyde),271 nM,49 nM,
NCCCC[C@H](NC(=O)OCc1ccccc1)C(=O)N[C@@H](CCCCN)C(=O)N[C@H](C=O)CCCN=C(N)N (Cbz-Lys-Lys-Arg-aldehyde),222 nM,40 nM,
N=C(N)NCCC[C@@H](C=O)NC(=O)[C@H](CCCCN)NC(=O)[C@H](CCCCN)NC(=O)c1ccccc1N (H-[2Abz]KKR-aldehyde),891 nM,160 nM,
NCCCC[C@H](NC(=O)CCc1ccccc1)C(=O)N[C@@H](CCCCN)C(=O)N[C@H](C=O)CCCN=C(N)N (Hydrocinnamoyl-Lys-Lys-Arg-aldehyde),454 nM,81 nM,
NCCCC[C@H](NC(=O)[C@H](CCCN=C(N)N)NC(=O)Cc1ccccc1)C(=O)N[C@H](C=O)CCCN=C(N)N (PhAc-Arg-Lys-Arg-aldehyde),154 nM,28 nM,
N=C(N)NCCC[C@@H](C=O)NC(=O)[C@H](CCCNC(=N)N)NC(=O)[C@H](CCCCN)NC(=O)Cc1ccccc1 (PhAc-Lys-Arg-Arg-aldehyde),325 nM,58 nM,
N=C(N)NCCC[C@@H](C=O)NC(=O)[C@H](CCCCN)NC(=O)[C@H](CCCCN)NC(=O)Cc1ccccc1 (PhAc-Lys-Lys-Arg-aldehyde),,,inhibition [1]: > 80%; Activity (West Nile virus [2]): Active; IC50 (West Nile virus [3]): 1600 nM; inhibition (Bos taurus): 25%; inhibition [4]: 0%; inhibition [5]: 12%; inhibition [6]: 0%
NCCCC[C@H](NC(=O)Cc1ccccc1)C(=O)N[C@@H](CCCCN)C(=O)N[C@H](C=O)CCCN=C(N)N (PhAc-Lys-Lys-Arg-aldehyde),51 nM,9 nM,Activity (Vero): Non-toxic
NCCCC[C@H](NC(=O)Cc1ccccc1)C(=O)N[C@@H](CCCCN)C(=O)N[C@H](C=O)Cc1c[nH]c2ccccc12 (PhAc-Lys-Lys-Trp-aldehyde),25700 nM,4600 nM,
N=C(N)NCCC[C@@H](C=O)NC(=O)[C@H](CCCNC(N)=O)NC(=O)[C@H](CCCCN)NC(=O)Cc1ccccc1 (PhAc-Lys-[Cit]-Arg-aldehyde),11600 nM,2070 nM,
N=C(N)NCCC[C@@H](C=O)NC(=O)[C@H](CCCN)NC(=O)[C@H](CCCCN)NC(=O)Cc1ccccc1 (PhAc-Lys-[Orn]-Arg-aldehyde),73 nM,13 nM,
N=C(N)NCCCC[C@H](NC(=O)[C@H](CCCCN)NC(=O)Cc1ccccc1)C(=O)N[C@H](C=O)CCCNC(=N)N (PhAc-Lys-[hArg]-Arg-aldehyde),297 nM,53 nM,
N=C(N)NCCC[C@@H](C=O)NC(=O)[C@H](CCCCN)NC(=O)[C@H](CCCNC(N)=O)NC(=O)Cc1ccccc1 (PhAc-[Cit]-Lys-Arg-aldehyde),619 nM,111 nM,
N=C(N)NCCC[C@@H](C=O)NC(=O)[C@H](CCCCN)NC(=O)[C@H](CCCN)NC(=O)Cc1ccccc1 (PhAc-[Orn]-Lys-Arg-aldehyde),255 nM,46 nM,
N=C(N)NCCCC[C@H](NC(=O)Cc1ccccc1)C(=O)N[C@@H](CCCCN)C(=O)N[C@H](C=O)CCCNC(=N)N (PhAc-[hArg]-Lys-Arg-aldehyde),254 nM,44 nM,
N=C(N)NCCC[C@@H](C=O)NC(=O)[C@H](CCCCN)NC(=O)[C@H](CCCCN)NC(=O)NCc1ccccc1 ({NHBn-CO}-Lys-Lys-Arg-aldehyde),146 nM,26 nM,inhibition [1]: > 80%
